Bioassay records as filed in PubChem.
A selection: hits, their analogues and other compounds. The true share with any hit is near 9.2%.
Dynein cargo inh: dynein cargo transport inhibition; z-score, hits read low; AID 1381; 3617.4 mouse cells, GR-EGFP nuclear translocation imaging; test concentration mostly 20 µM; stimulated with dexamethasone, 1 µM; stronger effect = lower value; hit rate 0.47% among 220,000;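 active = plate z-score of nuclear minus cytoplasmic receptor signal below a set negative limit, without overly bright fluorescence or cell loss, cut at about -3.5 in these data, passing the limit was not always enough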;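 note: z-score of nuclear minus cytoplasmic ring GR-EGFP intensity difference per well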
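Buffer or medium: tetracycline-free induction medium containing charcoal-stripped FBS / Reagent: dexamethasone agonist, 1.0 µM final, for 30 min / Technique: automated 10x imaging of fixed Hoechst-stained cells / Times: induction 48 h, compound 1 h, agonist 30 min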
Autophagy mod: alters autophagy in cells; MEF GFP-LC3 puncta imaging; test concentration mostly 10 µM; calls only at 10 µM (by protocol); hit rate 0.98% among 190,000; AID 463193;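 active = percentage of spot-positive cells more than 3 SD above its plate mean, without a fluorescence outlier flag or 80% toxicity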
PTEN del growth: growth suppressors of cells with PTEN tumor suppressor deletion | HCT116 PTEN-null viability, CellTiter-Glo, 60 h; stronger effect = lower value | viability, % at 10 µM | hit rate 1.2% among 140,000;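 active = viability at or below a set limit, 4 SD under the median of all tested compounds, cut at about 3.7% in these data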;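 note: PTEN knockout HCT116 line with beta catenin targeted HCT116 as companion control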
Lmaj promast: inhibitors of Leishmania major promastigote growth | Leishmania major promastigotes, resazurin fluorescence viability | inhibition, % at 10 µM | hit rate 9% among 200,000 | AID 1063; in the data active = inhibition above about 50%;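 note: promastigotes grown with compound for 44 hours at 28 °C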
HCT116 bCat-KO: beta-catenin-lacking colon tumor cell growth suppression; viability, % at 10 µM; HCT116 beta-catenin knockout viability, CellTiter-Glo, 60 h; stronger effect = lower value; AID 818; hit rate 1.5% among 140,000;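 active = viability at or under a set limit, the compound median less 4 SD, cut at about 6% in these data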
Numbers stand for hits; – = inactive; · = not tested or not shown; + = active, no number.

SMILES	Dynein cargo inh	Autophagy mod	PTEN del growth	Lmaj promast	HCT116 bCat-KO
CCOC(=O)Cc1ncccc1C(=O)Nc1ccc(Oc2ccccc2)cc1	–	–	·	–	·
Cc1c(/C=N/NC(=O)c2cccnc2)c2ccccn2c1C(=O)c1ccc(F)cc1	–	–	–	53	–
CN(C)CCNC(=O)c1cc2sc3ccccc3c2s1	–	–	·	83.9	·
COc1ccc(CN(C(=O)Cc2cccs2)C(C(=O)NC2CCCC2)c2ccncc2)cc1 (centres undefined)	–	–	–	56.9	–
CC1(C)CC(=O)C2=C(C1)OC(N)=C(C#N)C21C(=O)N(Cc2ccccc2Cl)c2ccccc21 (centres undefined)	–	–	–	59	–
O=C1/C(=C/c2ccco2)SC(=S)N1C1CCS(=O)(=O)C1 (centres undefined)	–	–	·	93	·
Cc1cc(C)n(C(=O)CCCn2cc([N+](=O)[O-])cn2)n1	–	–	·	–	·
CCC(=O)Nc1ccc(S(=O)(=O)N2CCN(c3ccc(F)cc3)CC2)cc1	–	–	–	–	–
CCC(C)(C)n1nnnc1C(c1ccc2ncccc2c1)N1CCN2CCCC2C1 (centres undefined)	–	–	–	70	–
CN(Cc1ccccc1F)c1ccc(S(=O)(=O)N2CCCC2)cn1	–	–	·	98	·
OCC(Cc1ccc2c(c1)OCO2)C(CO)Cc1ccc2c(c1)OCO2 (centres undefined)	–	·	·	·	·
COc1cc2c(cc1NC(=O)CSc1nc3ccc(C)cc3[nH]1)oc1ccccc12	–	–	–	65	–
COc1ccc2oc(=O)c(C(=O)OCC(=O)c3ccc([N+](=O)[O-])cc3)cc2c1	–	–	·	–	·
NC1=NC(=O)/C(=C/c2ccccc2OS(=O)(=O)c2ccccc2)S1	–	–	–	–	–
NNC(=O)c1ccc(CSc2cccc3cccnc23)cc1	–	–	·	–	·
COc1ccc(-c2cc(-c3ccccc3)c(C#N)c(S(C)=O)n2)cc1 (centres undefined)	–	+	1.3	100	1.1
CC(C)c1ccccc1NC(=O)Cn1c(/C=C/c2ccccc2)nc2ccccc21	–	·	·	·	·
CCOc1ccccc1N1CCN(C2=C(NS(=O)(=O)c3cccs3)C(=O)c3ccccc3C2=O)CC1	–	–	–	99.4	–
CNC(=O)NC(=O)COC(=O)/C=C/c1cccc(Br)c1	–	–	·	–	·
CC(NC(=O)C(=O)N/N=C/c1ccccc1)c1ccccc1 (centres undefined)	–	–	·	–	·
Cc1cc(=O)oc2cc(OCc3ccc(S(=O)(=O)N4CCOCC4)cc3)ccc12	–	–	–	80	–
CNC(=O)NNC(=O)c1csc(Cc2c(Cl)sc3ccc(Cl)cc23)n1	–	·	·	·	·
Cc1ccc(S(=O)(=O)CC#CCOC(=O)c2ccc([N+](=O)[O-])cc2)cc1	–	–	–	100	–
Cc1cccc(-n2c(=O)[nH]c3c(C(N)=O)nc(-c4ccccc4Cl)nc32)c1	–	–	1.5	–	1.8
Cc1cc(C)nc(Oc2ccc(Br)cc2Br)n1	–	–	·	–	·
SMILES	Dynein cargo inh	Autophagy mod	PTEN del growth	Lmaj promast	HCT116 bCat-KO
COc1ccc(C2C=C(c3ccc(C)c(C)c3)Nc3ncnn32)c(OC)c1OC (centres undefined)	–	–	–	80	–
c1ccc(CN2CCN(CCOCCOc3ccc4c(c3)CCC4)CC2)cc1	–	–	·	–	·
CC(=O)N/C(=C\c1cccc([N+](=O)[O-])c1)C(=O)NC1CCCCC1	–	–	–	51	–
O=C(O)c1ccc(CNCc2cccc(Cl)c2)cc1	–	–	·	–	·
CCCN(CCC)S(=O)(=O)c1ccc(C(=O)N2CCCc3ccccc32)cc1	–	–	–	64	–
CCCC(=O)Nc1ccc2oc(-c3cncc(Br)c3)nc2c1	–	–	·	–	·
Cn1c(C(=O)c2ccccc2[N+](=O)[O-])nc2ccccc21	–	–	·	–	·
CCCCOC(=O)/C=C/c1ccc(OC(=O)OC)c(OC(=O)OC)c1	–	–	–	–	–
CCn1c(=O)n(CC)c2cc([N+](=O)[O-])ccc21	–	–	–	–	–
COc1ccc(NC(=S)NNC(=O)Cn2nc(C(F)F)cc2C(F)F)cc1	–	–	–	–	–
COCCn1c(=NC(=O)c2ccc3c(c2)OCCO3)sc2cc(S(N)(=O)=O)ccc21	–	–	·	–	·
O=[N+]([O-])c1cc2c(cc1/C=N/n1cnnc1)OCO2	–	–	·	–	·
c1ccc(-c2nnc3n2-c2ccccc2SC3)cc1	–	·	·	·	·
CC1(C)C2CC=C(/C=N/NC(=O)c3ccccc3O)C1C2 (centres undefined)	–	–	–	–	–
OC1(c2ccccc2)CCN(Cc2ccccc2)C2CCCCC21 (centres undefined)	–	–	–	96.8	–
COc1ccc(S(=O)(=O)N2CCCCC2)cc1NC(=O)c1ccc([N+](=O)[O-])o1	–	–	·	90.3	·
O=C(NC1CCCCNC1=O)c1ccccc1 (centres undefined)	–	·	·	·	·
CN(C)CCCNc1ccc(-c2nn(C)c(=O)c3ccccc23)cc1[N+](=O)[O-]	–	–	·	100	·
O=C(CCl)Nc1cccc(S(=O)(=O)N2CCCCCC2)c1	–	–	–	85	–
Cc1cc(C)c(C#N)c(SCC(=O)C(C)(C)C)n1	–	–	–	76.8	–
O=C(c1ccccc1)N1CCN(C(=S)NCCc2ccccc2)CC1	–	–	–	53.0	–
Cn1c(SCC(=O)CC(=O)Nc2ccccc2)nnc1-c1ccc(O)cc1	–	–	–	–	–
O=C(Nc1cnn(Cc2ccc(F)cc2)c1)c1noc2c1CCCC2	–	–	·	100	·
Cc1ccc(NC2=C/C(=N/S(=O)(=O)c3cccs3)c3ccccc3C2=O)cc1	–	–	0.5	99	1.2
COC(=O)c1ccc(COc2ccccc2/C=C(\C#N)C(=O)Nc2c(C)cc(C)cc2C)cc1	–	–	1.1	100.2	1.4
CC(C)CC1CC(C)(c2csc(NNC(=O)c3ccccc3)n2)OC1=O (centres undefined)	–	–	·	–	·
COc1ccc(OC)c(C(=O)c2ccc(C(=O)Nc3cccc4ccccc34)cc2)c1	–	–	–	55.2	–
COc1ccc(/C=N/n2c(SC)nnc2-c2ccccc2)cc1C	–	–	–	63	–
